Bioassay records deposited in PubChem BioAssay by Broad Institute.
This is a sample that favours compounds with a hit; in the whole collection about 2.1% have one here.
MLL AF4-AF9 inh = MLL-AF4/AF9 protein interaction inhibition. P42568. AlphaScreen, biotin-AF4 peptide binding to FLAG-AF9. inhibition, % at 10 µM. actives 0.47% (n = 350,000);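 active means every replicate reaching a set inhibition limit, whatever the replicate mean, cut at about 25% in these data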;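 further: 0% = plate neutral control median and 100% = total signal loss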
Target sequence (P42568 whole entry, looked up): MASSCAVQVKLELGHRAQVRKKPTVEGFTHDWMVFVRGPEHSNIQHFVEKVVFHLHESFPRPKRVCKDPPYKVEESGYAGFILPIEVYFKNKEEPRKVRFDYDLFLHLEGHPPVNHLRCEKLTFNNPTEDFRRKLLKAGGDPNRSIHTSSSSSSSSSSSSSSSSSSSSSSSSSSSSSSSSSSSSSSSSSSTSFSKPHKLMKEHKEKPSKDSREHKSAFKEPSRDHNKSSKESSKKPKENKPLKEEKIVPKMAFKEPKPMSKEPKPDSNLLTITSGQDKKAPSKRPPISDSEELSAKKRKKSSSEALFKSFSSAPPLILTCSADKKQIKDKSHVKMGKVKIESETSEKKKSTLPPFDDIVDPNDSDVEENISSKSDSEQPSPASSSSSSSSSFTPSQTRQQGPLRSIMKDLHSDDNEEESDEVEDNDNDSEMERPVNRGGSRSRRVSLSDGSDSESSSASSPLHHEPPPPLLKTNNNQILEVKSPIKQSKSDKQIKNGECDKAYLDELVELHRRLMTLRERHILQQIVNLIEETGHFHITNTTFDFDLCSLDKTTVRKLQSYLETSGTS
EWS-Fli inh = inhibitors of EWS/Fli oncoprotein transcriptional activity; A673 NR0B1-luciferase reporter, viability-normalised; inhibition, % at 12.6 µM; actives 0.67% (n = 350,000); AID 651661;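 active means mean inhibition of at least 50% after viability correction, with every replicate also passing that limit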;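 further: firefly luciferase signal divided by Alamar Blue viability fluorescence both relative to DMSO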
PAX8 reporter = inhibitors of PAX8 transcriptional activity in RMG-I cells. RMG-I TPO-luciferase reporter, SteadyGlo, 24 h. inhibition, % at 12.6 µM. actives 1.2% (n = 360,000). AID 652154;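 active means mean replicate inhibition at least 60% with every replicate also reaching 60%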;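 further: luciferase light reporting Pax8 driven TPO promoter activity; plate controls were median of neutral control wells for no effect and mitoxantrone controls for full effect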
PGC1a acetyl inh = PGC1a acetylation modulation, inhibitor mode. inhibition, % at 15.6 µM. actives 0.17% (n = 350,000). U2OS PGC1a acetylation, AlphaScreen anti-acetyl-lysine; with virally co-expressed GCN5 acetyltransferase. AID 651687;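 active means every replicate shows inhibition of at least 40%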;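 further: 0% = neutral control wells and 100% = positive control wells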
Xi reactivation = reactivates the inactive X chromosome in mouse fibroblasts; XiGFP mouse fibroblasts, % GFP-positive cells imaging, 3 d; cells co-treated with 5-aza-dC sensitizer; scaled so ellipticine positive control = 100%; activation, % at 7.58 µM; actives 0.055% (n = 360,000); AID 743238;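 active means mean normalized replicate activation at least 10% and every replicate at or above 10%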;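 further: 0% = median of on-plate neutral control wells and 100% = ellipticine 6 µM median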
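Schedule: 3 d treatment, 15 min room-temperature fixation; system: 68-5-11 XiGFP fibroblast line; buffer or medium: DMEM plus 5-aza-dC sensitizer; control set: ellipticine 6 µM positive control; compound: one concentration, pinned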
INS-1E GSIS act = primary screen for activators of insulin secretion dependent on glucose, INS-1E cells, GLuc reporter luminescence. INS-1E GLuc reporter insulin secretion, 2-3 h. activation, % at 16.6 µM. actives 0.61% (n = 370,000). AID 743287;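 active means lowest replicate activation of at least 40%, so every replicate reaches that level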;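 further: 0% = median of neutral control wells and 100% = median of IBMX positive control wells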
An asterisk follows results filed as active.

Results for C[C@@H]1CN([C@@H](C)CO)C(=O)c2cc(NS(=O)(=O)c3ccc(F)cc3)ccc2O[C@@H]1CN(C)C(=O)Nc1ccc(C(F)(F)F)cc1 ?
MLL AF4-AF9 inh: -1.3; EWS-Fli inh: -7.1; PAX8 reporter: 70.7*; PGC1a acetyl inh: 2.8; Xi reactivation: 0.3; INS-1E GSIS act: -14.3

How did O=C(C[C@H]1CC[C@@H]2[C@H](COC[C@H](O)CN2Cc2cc(F)cc(F)c2)O1)NC1CCC1 do in these assays?
MLL AF4-AF9 inh: -0.7; EWS-Fli inh: -19.0; PAX8 reporter: 0.0; PGC1a acetyl inh: -0.2; Xi reactivation: 0.2; INS-1E GSIS act: 13.3

What do the screens show for `Cc1ccsc1C1Nc2ccccc2-c2nc3ccccc3n21` (centres undefined)?
MLL AF4-AF9 inh: -4.1; EWS-Fli inh: -0.6; PAX8 reporter: -160.2; Xi reactivation: 30.2*

What do the screens show for `COc1ccc(C[C@H](N)C(=O)N[C@H]2[C@@H](O)[C@H](n3cnc4c(N(C)C)ncnc43)O[C@@H]2CO)cc1`?
MLL AF4-AF9 inh: -1.2; EWS-Fli inh: 5.6; PAX8 reporter: 117.1*; PGC1a acetyl inh: 36.9; Xi reactivation: 0.4; INS-1E GSIS act: 10.4

How did CO[C@H]1CN(C)C(=O)c2ccc(NC(=O)c3ccc(F)cc3)cc2OC[C@H](C)N(C(=O)CN(C)C)C[C@H]1C do in these assays?
EWS-Fli inh: -6.9; PGC1a acetyl inh: -25.6; Xi reactivation: -0.4; INS-1E GSIS act: 0.7

Results for Cc1csc(NC(=O)c2c(-c3c(Cl)cccc3Cl)noc2C)n1 ?
PGC1a acetyl inh: 10.3; INS-1E GSIS act: -3.7

What do the screens show for `Cc1ccc(C2C(C(=O)c3ccco3)=C(O)C(=O)N2c2nnc(C)s2)cc1` (centres undefined)?
PAX8 reporter: 0.0

How did O=[N+]([O-])c1ccc(Sc2cccc[n+]2[O-])c2nonc12 do in these assays?
EWS-Fli inh: 55.5*; PAX8 reporter: 102.1*; Xi reactivation: 58.7*; INS-1E GSIS act: -8.8

Results for NCCCC[C@H](N)c1nnc([C@H](CCC(=O)O)NC(=O)C2CCNCC2)o1 ?
MLL AF4-AF9 inh: 28.1*; EWS-Fli inh: -5.4; PAX8 reporter: 12.9; PGC1a acetyl inh: 13.3; Xi reactivation: -0.1; INS-1E GSIS act: 12.6

How did COc1ccc(-c2csc(N(CCCN(C)C)C(=O)c3ccccc3C)n2)cc1 do in these assays?
MLL AF4-AF9 inh: 31.0*; EWS-Fli inh: 25.7; PAX8 reporter: 12.5; PGC1a acetyl inh: -0.6; Xi reactivation: 0.1; INS-1E GSIS act: -13.9

How did Oc1ccc(CN2CCN(Cc3ccccc3)CC2)c2cccnc12 do in these assays?
PAX8 reporter: -1.6; PGC1a acetyl inh: -0.5

Results for Cc1noc(C)c1NC(=O)N(C)C[C@H]1OCc2ccccc2-c2ccccc2C(=O)N([C@@H](C)CO)C[C@H]1C ?
Xi reactivation: 0.7; INS-1E GSIS act: 9.6

How did O=C(Nc1cccc(NC(=O)c2cccs2)c1)c1ccc(Br)o1 do in these assays?
MLL AF4-AF9 inh: -0.1; EWS-Fli inh: -31.9; PAX8 reporter: 3.2; PGC1a acetyl inh: 1.6; Xi reactivation: 0.0; INS-1E GSIS act: -4.8

What do the screens show for `CCOC(=O)c1c(C)[nH]c(C(=O)OCC(=O)NC(C)(C)C)c1C`?
MLL AF4-AF9 inh: -0.7; EWS-Fli inh: -4.9; PAX8 reporter: 16.7; PGC1a acetyl inh: 3.8; Xi reactivation: 0.0; INS-1E GSIS act: -10.1

Results for C[C@@H]1CCCCO[C@H](CN(C)C(=O)CCCN(C)C)[C@@H](C)CN([C@@H](C)CO)C(=O)c2cc(NC(=O)c3ccccc3)ccc2O1 ?
EWS-Fli inh: -1.9; PAX8 reporter: 3.4; PGC1a acetyl inh: 4.5; Xi reactivation: -0.8; INS-1E GSIS act: 11.6

Results for C[C@H](CO)N1C[C@H](C)[C@@H](CN(C)C)Oc2ccc(NC(=O)CCCN(C)C)cc2CC1=O ?
MLL AF4-AF9 inh: 0.6; EWS-Fli inh: 0.1; PAX8 reporter: -12.6; PGC1a acetyl inh: -1.6; Xi reactivation: -0.9; INS-1E GSIS act: 10.0

What do the screens show for `Cc1ccc(S(=O)(=O)Nc2ccc3c(c2)C(=O)N([C@@H](C)CO)C[C@H](C)[C@H](CN(C)S(=O)(=O)c2ccccc2)OCCCC[C@@H](C)O3)cc1`?
MLL AF4-AF9 inh: 0.2; EWS-Fli inh: 5.2; PAX8 reporter: 38.7; PGC1a acetyl inh: 2.9; Xi reactivation: 0.1; INS-1E GSIS act: 5.7

What do the screens show for `C[C@H](CO)N1C[C@H](C)[C@H](CN(C)CC2CC2)Oc2ccc(NS(=O)(=O)c3cn(C)cn3)cc2CC1=O`?
MLL AF4-AF9 inh: -12.6; EWS-Fli inh: 5.1; PGC1a acetyl inh: 0.8; Xi reactivation: -1.3; INS-1E GSIS act: 9.3

Results for CN(C)c1ccc(Nc2nc(N)c([N+](=O)[O-])c(N3CCOCC3)n2)cc1 ?
MLL AF4-AF9 inh: 30.2*; EWS-Fli inh: -10.8; PAX8 reporter: 11.7; Xi reactivation: 0.3; INS-1E GSIS act: -32.1

What do the screens show for `C[C@H]1CN([C@@H](C)CO)C(=O)c2cccc(NC(=O)C3CCCCC3)c2O[C@@H]1CN(C)S(=O)(=O)c1cccs1`?
MLL AF4-AF9 inh: -0.3; EWS-Fli inh: 6.0; PAX8 reporter: 22.5; PGC1a acetyl inh: 12.0; Xi reactivation: 0.0; INS-1E GSIS act: 0.8

Results for NC(=O)/C=C/C(=O)Nc1ccc(Cl)cc1 ?
MLL AF4-AF9 inh: 3.4; EWS-Fli inh: 0.7; PAX8 reporter: 28.0; PGC1a acetyl inh: -11.7; Xi reactivation: 0.1; INS-1E GSIS act: -13.9

How did COc1ccc(OC)c(CN2C(=O)c3ccccc3C2C(=O)NCC2CCCO2)c1 (centres undefined) do in these assays?
MLL AF4-AF9 inh: 5.7; EWS-Fli inh: -1.6; PAX8 reporter: 1.9; PGC1a acetyl inh: -23.6; Xi reactivation: -0.1; INS-1E GSIS act: 52.3*

What do the screens show for `OCCCn1c(-c2ccccc2)csc1=Nc1ccccc1`?
MLL AF4-AF9 inh: 44.5*; EWS-Fli inh: -11.5; PAX8 reporter: 6.4; Xi reactivation: 0.1; INS-1E GSIS act: 2.9
